Laboratory results as given in ChEMBL document CHEMBL4513216, “Probing the Open Global Health Chemical Diversity Library for Multistage-Active Starting Points for Next-Generation Antimalarials” (ACS Infect Dis, 2020).

Experiment: Toxicity liver stage against HepG2, at 10uM
Format: cell-based
Parameters: test concentration 10 uM, cell line HepG2-A16-CD81EGFP
Settings: human, HepG2-A16-CD81EGFP cells; read-out: INHIBITION
Summary of the method: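 Uninfected HepG2-A16-CD81EGFP cells, 3 × 10^3 per well, 1536-well, plated on prespotted compound at 10 μM final, parasite-free screening media added to match infected plates; puromycin 10 μM positive, DMSO 0.5% negative; run in parallel with 48 h PbLuc assay at 37 °C, 5% CO2; viability by CellTiter-Glo luminescence, normalized to controls.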

SMILES | cytotoxicity at 10 µM
Cc1ccc(-c2[nH][nH]c(=O)c2CCN)cc1 | 6.03%
O=C1CCCN1CCCC(=O)N1CCCCC1c1ccc(F)cc1 (stereo not given) | -43.2%
CC1=CCN(S(=O)(=O)c2cccc(C(=O)N3CCCN(C)CC3)c2)CC1 | -2.36%
CN(CC(=O)Nc1cc(CC2CCCCC2)n[nH]1)S(C)(=O)=O | 3.44%
Cc1cnc(C2(C)CCN(Cc3csc(C)n3)CC2)s1 | -16.1%
O=C(Nc1cc2c(cc1Br)OCCO2)NC1CCS(=O)(=O)C1 (stereo not given) | -9.82%
Cc1nc(NC(=O)c2nn(-c3ccc(F)cc3C)cc2O)n[nH]1 | -7.3%
CC(C)OCCS(=O)(=O)NC1CCN(C2CCCC2)C1 (stereo not given) | 1.68%
CCCN(Cc1cccnc1)Cc1ccc(C2CCCCO2)o1 (stereo not given) | 1.97%
COC(=O)C(C)(C)NC(=O)C1CC(=O)N(C2CCCC2)C1 (stereo not given) | -10.3%
Cc1nc(CN2CC(CO)Oc3ccccc32)sc1C (stereo not given) | 0.918%
O=C(N1CCCC1)N1CCOCC2(CCN(Cc3cccs3)C2)C1 (stereo not given) | -3.85%
O=C(NCCCN1CCOCC1)c1cccc(OCc2ccccc2)c1 | -4.87%
O=C(NCc1ccc2c(c1)OCO2)Nc1cccnc1N1CCCC1 | -13.4%
COCC(=O)N1CCc2ccc(=O)n(Cc3csc(C)n3)c2CC1 | 8.19%
COc1cccc(CN2CC[C@H]3[C@@H](C2)[C@H](c2ccsc2)CN3C(C)=O)c1 | -5.61%
COc1cccc(COCC(=O)N2CCCC(c3cc(C)[nH]n3)C2)c1 (stereo not given) | -6.81%
CN(C)C1CCCN(Cc2cccc(Cn3cccn3)c2)CC1 (stereo not given) | -12.6%
O=C(N1CCCC1)C1(Cc2ccc(-c3cccs3)cc2)CCNC1 (stereo not given) | -1.75%
N#Cc1ncn(CCC(=O)Nc2ccccc2F)n1 | -150%
Cc1nc2ccc(C(=O)N3C[C@@H](O)[C@H](N4CCCC4)C3)cc2[nH]1 | -8.66%
Cn1c(Nc2ccc(F)cc2)c(C#N)c(=O)n(C)c1=O | 1.77%

SMILES | cytotoxicity at 10 µM
Cc1cc(NCCn2cccn2)n2ncnc2n1 | -2.27%
OC1(CNC2CCN(Cc3ccncc3)CC2)CCc2ccccc21 (stereo not given) | -1.41%
CC(C1CC1)N(C)Cc1nnc(-c2ccc(Br)s2)o1 (stereo not given) | -11.2%
c1ccc(CN2CCN(C3CCOC4(CCOCC4)C3)CC2)nc1 (stereo not given) | -0.971%
CCn1cc(CN2CCCN(C(=O)c3cc(C)no3)CC2)cn1 | 3.22%
O=C(c1ccccn1)N1CCN(C(c2ccccc2)C(F)(F)F)CC1 (stereo not given) | -8.18%
O=C(NC1CCCNC1=O)c1ccc2nc(-c3ccc(F)cc3)cn2c1 (stereo not given) | 8.8%
COCCCNC(=O)c1ccn(-c2ccc3ccccn23)n1 | -0.987%
O=C(CCC1CCN(C(=O)c2cnco2)CC1)NCc1cccc(Cl)c1 | -8.48%
Cc1cn(CC(=O)NC2CCC(C(=O)O)CC2)c2ccccc12 (stereo not given) | -0.214%
COCCN1CCC(CNC(=O)C2(c3ccccc3)CCC2)C1 (stereo not given) | -5.36%
O=C(c1ccsc1)N1CCc2onc(COc3ccccn3)c2C1 | 6.43%
Cc1noc([C@H]2C[C@H]3OCC[C@H]3N(S(=O)(=O)C3CC3)C2)n1 | -10.5%
CCC(OC)C(=O)N1CCC2(CC1)c1nc[nH]c1CCN2S(C)(=O)=O (stereo not given) | -6.6%
CN(Cc1ccco1)C(=O)NCc1nnc2n1CCC2 | 16.9%
CCOCCOC(C)C(=O)Nc1ccnn1-c1ccccc1C (stereo not given) | -0.308%
COc1cccc(S(=O)(=O)CCN2CCn3c(C)nnc3C2)c1 | -18.7%
CCN1CCCC1CNC(=O)Cc1c(C)n[nH]c1-c1ccc(F)cc1 (stereo not given) | -3.02%
CCN(C)S(=O)(=O)N1CCCC(c2nc(-c3ccccc3)c[nH]2)C1 (stereo not given) | -8.02%
c1ccc(OCC2CC3(CCN(c4ncccn4)CC3)CO2)nc1 (stereo not given) | 0.485%
O=C1CC(c2ccncc2)c2c(c(C(=O)O)cn2-c2ccc(F)cc2)N1 (stereo not given) | 10.1%
Cc1nnc([C@H]2C[C@H]3OCC[C@H]3N(S(=O)(=O)CC(C)C)C2)o1 | -5.27%

SMILES | cytotoxicity at 10 µM
CCc1c(C(=O)N2CCN(CC(N)=O)CC2)cnn1C(C)(C)C | -1.77%
COCC(=O)NCC1(COc2cnccn2)C[C@@H](O)[C@@H](O)C1 (stereo not given in full) | 2.17%
Cn1ncc(Cl)c1C(=O)N1CCC(c2nnsc2S(C)(=O)=O)CC1 | -4.7%
Cc1nnc([C@@]23CCO[C@@H]2CCN(S(=O)(=O)c2ccccc2)C3)o1 | -99.4%
Cc1c(-c2cnn(C)c2)nc(N)c(C#N)c1-c1ccc(CO)o1 | -117%
CN1C(Cn2cccn2)C[C@@H]2CN(Cc3nccs3)CC[C@@H]21 (stereo not given in full) | 3.8%
c1ccc(CCN2CCN(c3ccc4nncn4n3)CC2)cc1 | -11.7%
OCc1ccc(OCC(F)(F)F)cc1 | -11.9%
Cc1nn(C)c(Cl)c1C1CCCN1c1ncnc2c1CCC2 (stereo not given) | 19.1%
CCN(CC1CN(Cc2cccc(C#N)c2)CCO1)c1cccnn1 (stereo not given) | 17%
CC1(c2[nH]ncc2C(N)=O)CCN(S(=O)(=O)c2ccccc2)CC1 | -1.29%
c1nc(N2CCOCC2)nc2c1COCC21CCN(CC2CC2)C1 (stereo not given) | 9.69%
COc1cc(N2CCc3ncnc(-c4ccoc4)c3CC2)ncn1 | 14.9%
CN1CCCCC1c1ncc2c(n1)CCN(Cc1ccc(F)cc1)C2 (stereo not given) | -17.6%
N#CC1(NC(=O)c2c(F)ccc(OC(F)F)c2F)CCOCC1 | -8.29%
Cn1cc(C2(C)CN(C(=O)COc3ccccc3F)CCO2)cn1 (stereo not given) | 0.814%
CN(C)C1CCN(C(=O)CCc2cc(Br)cs2)CC1 | -18%
Cc1nc(CN2CCCN(CCOc3ccc(C#N)cc3)CC2)no1 | -5.93%
CCc1nccn1C1CCCN(C(=O)c2ccc3[nH]c(=O)[nH]c3c2)C1 (stereo not given) | -3.71%
O=C(NCCc1ccncc1)[C@@H]1CC[C@@H]2[C@@H](CCN2Cc2ccco2)O1 | 1.15%
CC(C)C(=O)NS(=O)(=O)c1ccc(F)c(C(F)(F)F)c1 | -2.32%
Cc1c[nH]c(CN2CCCCC2CCc2cccc(O)c2)c(C)c1=O (stereo not given) | -14.6%

SMILES | cytotoxicity at 10 µM
CC(C)(C)c1cn(C[C@H]2CC3CCN2C[C@@H]3C(=O)NC2CC2)nn1 (stereo not given in full) | 9.46%
CCn1cc(C2=CCN(CCCOc3ccccc3)CC2)cn1 | -9.98%
CC(C)Nc1cccc(C(=O)NCC(O)c2cccc(F)c2)c1 (stereo not given) | 4.67%
COCC(=O)N1CCc2nc(C(=O)N(C)C)sc2CC1 | 15.5%
Cc1nc(C)n(CC2CN(S(C)(=O)=O)Cc3nccn3C2)n1 (stereo not given) | -140%
COc1ccc(C(C)NCc2nnc(C)s2)cc1F (stereo not given) | -19.8%
Cc1nc(CN2CCOCC3(CCN(c4cccnc4)CC3)C2)cs1 | -12.2%
COc1ccccc1CCNC(=O)N1CCC(n2cncn2)CC1 | 0.428%
COc1ncccc1-c1nc(-c2ccccn2)nn1C1CCN(C)CC1 | -4.52%
COc1cc(CNC(=O)NCCCF)cc(Br)c1OC | 11.4%
Cc1cc(C)n(C2CCCN(C(=O)CCCNc3ncccn3)C2)n1 (stereo not given) | 5.15%
CCCNC(=O)c1cc2c(c3ccccc3n2C)n1C(=O)N(C)C | 0.539%
Cc1ccc(C2(C(=O)N3CCC(n4cc(C(C)O)nn4)CC3)CC2)cc1 (stereo not given) | -2.26%
CC(C)(CNC(=O)Nc1cccc(-c2nccs2)c1)C(N)=O | -10%
OC(CN1CCN(CC2CC2)CC1)c1ccc(Br)cc1 (stereo not given) | -8.69%
CCn1nc(CC(C)C)cc1C(=O)N1CCCOC(CN2CCCC2)C1 (stereo not given) | -7.66%
Cc1noc(C2CCN(C(=O)CCCNc3ncccn3)CC2)n1 | -6.69%
Cc1cccc(S(=O)(=O)NC(=O)CN(C)Cc2ccccc2)c1 | -14.3%
COc1cccc(NC(=O)NCC(Cc2cnn(C)c2)C(N)=O)c1 (stereo not given) | -6.52%
CC(C)CN(C(=O)Nc1cccc(C(=O)N(C)C)c1)C1CC1 | -15.2%
COc1cc(C(=O)NCc2cc(N3CCOCC3)ncn2)ccn1 | -10.8%
Cn1cc(CCNCC2CNc3ccnn3C2)cn1 (stereo not given) | 3.34%

SMILES | cytotoxicity at 10 µM
Cn1ncc2c(=O)[nH]c(N3CCCC3c3cccc(Cl)c3)nc21 (stereo not given) | 19.6%
Cc1cccc(C)c1OCCNC(=O)C[S+]([O-])C1CCCC1 (stereo not given) | -136%
Cc1c(C)n(Cc2ccncc2)c2nc3c(c(N)c12)CCCCCC3 | 9.18%
CCSc1ccc(C(=O)N2CCCC2C(=O)N2CCOCC2)cn1 (stereo not given) | -6.98%
CN(CCCc1cnn(C)c1)Cc1cc2n(n1)CCCNC2 | 6.49%
CCCc1ccc(N2CCN(Cc3nc4ccccc4n3C)CC2)cc1 | 7.06%
O=C(NCCNc1ncccn1)c1ccc(-c2ccco2)[nH]c1=O | -3.29%
COc1ccccc1OC1CN(C(=O)c2ccc(C(C)=O)s2)C1 | 2.01%
CCn1c(CN2CCOC(Cn3cccn3)C2)nc2c(F)cccc21 (stereo not given) | -3.43%
COc1ccc(CNC(=O)Nc2cccnc2N2CCCC2)cc1OC | -24.6%
O=C(CCn1ccc2ccccc21)N1CCN(Cc2cccnc2)CC1 | 0.951%
Cc1noc(CN(Cc2cccs2)C2CC2)n1 | -0.243%
Cc1noc(C)c1CN1C(=O)[C@@H]2CC[C@H]1CN(Cc1nccs1)C2 | -0.626%
O=C(CCN1CCOCC1)NC(Cc1ccsc1)c1nccs1 (stereo not given) | 3.35%
CCN(CC(=O)NC)C(=O)c1cc(-c2cccc(Cl)c2)no1 | 8.5%
CC1(NC(=O)Cc2csc(C(C)(C)C)n2)CCS(=O)(=O)C1 (stereo not given) | -4.17%
Cc1nc(C2CCCNC2)cc(N(Cc2c(C)nn(C)c2C)C2CC2)n1 (stereo not given) | -7.23%
O=C(NC1CC1)c1cc(C(F)(F)F)cc(C(=O)NC2CC2)n1 | 9.97%
O=C(c1cscn1)N1CC[C@H]2[C@@H]1CCC(=O)N2c1ccccc1 | -68.8%
Cc1cc(N2CCN(C(=O)CCc3scnc3C)CC2)nc(N)n1 | -49.2%
COCCN1CCC(Nc2c(F)cc(C#N)cc2F)CC1 | -5.41%
O=C(c1ccc(-n2cccn2)c(F)c1)N1CCCN2CCCC2C1 (stereo not given) | -3.9%
